Experimental data: ChEMBL document CHEMBL1240384, “Inhibition of Porphyromonas gingivalis biofilm by oxantel” (2010)
Converted amounts (≈) assume the structure as drawn. “And” between values parts separate entries of the source, which are not always exact repeats. Identical values can stand only once. The source made the active and inactive calls. The calls are words filed in the database; no cut-off is given here.

Key:
Type in all cases: functional
[1] = tested on: Porphyromonas gingivalis; experiment: Antimicrobial activity against Porphyromonas gingivalis assessed as reduction in biovolume at 12.5 uM after 18 hrs
Method in brief: (§1)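 Three-channel flow cell inoculated with 1 ml of exponential ATCC 33277 culture at 5 × 10^8 cells/ml, left 1 h, then fed 0.2 ml/min of 5×-diluted supplemented brain heart infusion. At 18 h, 1 ml of 12.5 or 125 μM compound in sterile water (water control) was injected per channel for 30 min, followed by a 10 min medium wash. BacLight in situ, CLSM (63×, 2 μm sections, 488/568 nm), five random images per replicate, COMSTAT analysis; mean ± SD of three biological replicates.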

[2] = tested on: Porphyromonas gingivalis; experiment: Antimicrobial activity against Porphyromonas gingivalis assessed as reduction in thickness of biofilm at 12.5 uM after 18 hrs; method in brief: as §1
[3] = tested on: Porphyromonas gingivalis; experiment: Antimicrobial activity against Porphyromonas gingivalis assessed as surface area/biovolume ratio at 12.5 uM after 18 hrs; method in brief: as §1
[4] = tested on: Porphyromonas gingivalis; experiment: Antimicrobial activity against Porphyromonas gingivalis assessed as reduction in surface area of substratum occupied by cells at 12.5 uM after 18 hrs; set-up: scale not given: the % may be the effect or the level left; method in brief: as §1
[5] = tested on: Porphyromonas gingivalis; experiment: Antimicrobial activity against Porphyromonas gingivalis assessed as reduction in average number of microcolonies at 12.5 uM after 18 hrs; method in brief: as §1
[6] = tested on: Porphyromonas gingivalis; experiment: Antimicrobial activity against Porphyromonas gingivalis assessed as reduction in average number of microcolony area at 12.5 uM after 18 hrs; method in brief: as §1
[7] = tested on: Porphyromonas gingivalis; experiment: Antimicrobial activity against Porphyromonas gingivalis W50
Method in brief: (§2)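 Planktonic growth of P. gingivalis ATCC 33277 (fimbriated) and W50 (afimbriated) in 96-well plates, starting inoculum ~5.0 × 10^7 CFU per well. MIC determined, and mean generation time measured with DMSO alone or with drug at 31.25 and 62.5 μM. MGT differences were tested at P < 0.05.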

[8] = tested on: Porphyromonas gingivalis; experiment: Antimicrobial activity against Porphyromonas gingivalis W50 assessed as mean generation time at 31.25 uM; method in brief: as §2
[9] = tested on: Porphyromonas gingivalis; experiment: Antimicrobial activity against Porphyromonas gingivalis W50 assessed as mean generation time at 62.5 uM; method in brief: as §2
[10] = tested on: Porphyromonas gingivalis; experiment: Antimicrobial activity against Porphyromonas gingivalis ATCC 33277; method in brief: as §2
[11] = tested on: Porphyromonas gingivalis; experiment: Antimicrobial activity against Porphyromonas gingivalis ATCC 33277 assessed as mean generation time at 31.25 uM; method in brief: as §2
[12] = tested on: Porphyromonas gingivalis; experiment: Antimicrobial activity against Porphyromonas gingivalis ATCC 33277 assessed as mean generation time at 62.5 uM; method in brief: as §2
[13] = tested on: Porphyromonas gingivalis; experiment: Antimicrobial activity against Porphyromonas gingivalis ATCC 33277 assessed as reduction of biofilm formation after 24 hrs
Method in brief: (§3)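 Static 96-well biofilm model with P. gingivalis ATCC 33277, grown 24 h with drug. Biofilm mass was quantified by crystal violet. Results are means of 12 replicates, compared with untreated and DMSO controls by one-way ANOVA with Scheffe multiple comparison.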

[14] = tested on: Porphyromonas gingivalis; experiment: Antimicrobial activity against Porphyromonas gingivalis ATCC 33277 assessed as reduction of biofilm formation at 125 uM after 24 hrs; method in brief: as §3
[15] = tested on: Porphyromonas gingivalis; experiment: Antimicrobial activity against Porphyromonas gingivalis ATCC 33277 assessed as reduction of biofilm formation at 0.1 uM after 24 hrs; method in brief: as §3
[16] = tested on: Porphyromonas gingivalis; experiment: Antimicrobial activity against Porphyromonas gingivalis assessed as reduction in surface area of substratum occupied by cells at 125 uM after 18 hrs; set-up: scale not given: the % may be the effect or the level left; method in brief: as §1
[17] = tested on: Porphyromonas gingivalis; experiment: Antimicrobial activity against Porphyromonas gingivalis ATCC 33277 assessed as thickness of biofilm at 12.5 uM after 18 hrs by confocal laser scanning microscopy; method in brief: as §1
[18] = tested on: Porphyromonas gingivalis; experiment: Antimicrobial activity against Porphyromonas gingivalis ATCC 33277 assessed as thickness of biofilm at 125 uM after 18 hrs by confocal laser scanning microscopy; method in brief: as §1

Structure (SMILES)	Activity [1] [µm3/µm2]	Activity [2] [µm]	Activity [3] [µm2/µm3]	Activity [4] [%]	Activity [5] [count]	Activity [6] [µm2]	MIC [7] [µM]	Activity [8] [h]	Activity [9] [h]	MIC [10] [µM]	Activity [11] [h]	Activity [12] [h]	Activity [13]	Activity [14]	Activity [15]	Activity [16]	Activity [17]	Activity [18]
Cc1ncc([N+](=O)[O-])n1CCO [METRONIDAZOLE]	2.19	2.17	1.63	27.4	23.7	102												
Cc1ccsc1/C=C/C1=NCCCN1C [MORANTEL]							2800 (≈ 617 µg/mL)	11	11.3									
CN1CCCN=C1/C=C/c1cccc(O)c1 [OXANTEL]	1.44	0.83	2.31	33.2	18.3	124	112 (≈ 24.2 µg/mL)	19.2	23.8	125 (≈ 27 µg/mL)	10	24	Dose-dependent effect	Active	Active	23.8% and 27%	Active	Active
c1ccc2[nH]c(-c3cscn3)nc2c1 [THIABENDAZOLE]							> 3000	6.8	6.2									
